By half-life is commonly meant the time in which the quantity being followed falls by half. As a reminder, the MBC is the lowest tested concentration that kills the bacteria rather than only halting them. A high value points to less potent killing. The MFC is the smallest concentration meeting the test's criterion for killing the fungus.

Converted amounts (≈) assume the structure as drawn. Bounds are passed on as bounds.

Here are results for 21 compounds from ChEMBL document CHEMBL1151862, “Quaternary ammonium N,N-dichloroamines as topical, antimicrobial agents” (Bioorg Med Chem Lett, 2009).

A short description of series [1]: Stability in water assessed as half life at pH 4 at 40 degC. The class given is physicochemical.
Another series has as its system Staphylococcus aureus. The series can be described thus: Antibacterial activity against Staphylococcus aureus ATCC 29213 after 1 hr by CLSI M26-A based method at room temperature. Format: functional. Conditions: ATCC 29213, 1 h. In a few lines:
(§1)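 Minimum bactericidal (bacteria) or fungicidal (C. albicans) concentration was determined by a modified CLSI M26-A method. Isotonic saline at pH 4 replaced Mueller–Hinton broth because chlorine reacts with broth components. Exposure was shortened from 16–20 h at 35 °C to 1 h at room temperature.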

The next series relates to Escherichia coli. The series can be described thus: Antibacterial activity against Escherichia coli ATCC 25922 after 1 hr by CLSI M26-A based method at room temperature. Format: functional. Particulars: ATCC 25922, 1 h. In a few lines:
as §1

Another series has as its system Candida albicans. The series can be described thus: Antifungal activity against Candida albicans ATCC 10231 after 1 hr by CLSI M26-A based method at room temperature. Format: functional. Conditions: ATCC 10231, 1 h. In a few lines: as §1
Series [2] in a line: Stability in saline solution assessed as half life at pH 4. The class given is physicochemical. In a few lines: (§2)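 Aqueous half-life is reported in days. Media were saline at pH 4, phosphate at pH 7, and, for some analogs, 0.6% borate buffer at pH 7. Biological testing was limited to analogs with aqueous stability above 24 h at 40 °C.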
A short description of series [3]: Stability in phosphate buffer assessed as half life at pH 7. The class given is physicochemical. In a few lines: as §2
The nature of series [4]: Stability in 0.6% borate buffer assessed as half life at pH 7. Format: physicochemical. In a few lines:
as §2

As for `CC(C)(CNC(=O)CCS(=O)(=O)O)N(Cl)Cl`, the half-life in series [1] is 0.5 days.
For `CC(C)(CS(=O)(=O)[O-])N(Cl)Cl.[Na+]`, the MBC in the series on Staphylococcus aureus and with Escherichia coli was 2 µg/mL in each case. This compound also had an MFC with Candida albicans of 32 µg/mL. Besides, the half-life in series [2] is greater than 730 days; in series [3], greater than 300 days.
In the case of `C[n+]1ccc(CCC(C)(C)N(Cl)Cl)cc1.[Cl-]`, the MBC against Staphylococcus aureus was 8 µg/mL; in the series with Escherichia coli, 2 µg/mL. Besides, in the series with Candida albicans, the minimal fungicidal concentration (MFC) was found to be 1020 µg/mL. Further, the half-life in series [2] is greater than 60 days; in series [4], 20 days.
Take `CC(C)(Cc1nc(CS(=O)(=O)O)no1)N(Cl)Cl`: the minimum bactericidal concentration (MBC) in the series with Staphylococcus aureus worked out at 2 µg/mL (≈ 6.58 µM); against Escherichia coli it was 4 µg/mL (≈ 13.2 µM). The compound further came in with an MFC with Candida albicans of 16 µg/mL (≈ 52.6 µM). In addition, the half-life in series [2] is 106 days; in series [3], 17 days.
`CC(C)(c1cn(CCS(=O)(=O)O)nn1)N(Cl)Cl`: the minimal bactericidal concentration (MBC) with Staphylococcus aureus turned out to be 8 µg/mL (≈ 26.4 µM); in the series with Escherichia coli, 4 µg/mL (≈ 13.2 µM). This compound returned an MFC with Candida albicans of 32 µg/mL (≈ 106 µM). The half-life in series [2] is 10 days; in series [3] it was 5 days.
Consider `CC(C)(CC(=O)OCCS(=O)(=O)O)N(Cl)Cl`, for which the half-life in series [1] was greater than 95 days.
Turning to `CC(C)(C[N+]1(C)CCOCC1)N(Cl)Cl.[Cl-]`, the half-life in series [2] and in series [3] was less than 1 days in each case.
As to `CC(C)(C[N+]1(C)CCCCC1)N(Cl)Cl.[Cl-]`, the MBC in the series on Staphylococcus aureus is 16 µg/mL; against Escherichia coli, 8 µg/mL. This compound also registered an MFC in the series with Candida albicans of 64 µg/mL. In addition, the half-life in series [2] is greater than 122 days; in series [3], 100 days.
For `CC(C)(CC(=O)OCC[N+]1(C)CCCCC1)N(Cl)Cl.[Cl-]`, the minimal bactericidal concentration (MBC) was found to be 4 µg/mL in the series with Staphylococcus aureus and 2 µg/mL with Escherichia coli. In addition, the half-life in series [2] was greater than 72 days; in series [3], 7 days.
Turning to `C[S+](C)CC(C)(C)N(Cl)Cl.[Cl-]`, the values for the MBC in the series on Staphylococcus aureus and against Escherichia coli were 8 µg/mL and 4 µg/mL, respectively. The MFC in the series with Candida albicans is 128 µg/mL. Also, the half-life in series [2] is greater than 67 days; in series [3], 1 days.
On to `CC(C)(C[N+](C)(C)C)N(Cl)Cl.[Cl-]`, for which the MBC was determined as 16 µg/mL with Staphylococcus aureus and 8 µg/mL against Escherichia coli. Further, in the series on Candida albicans, the MFC was found to be 128 µg/mL. Also, the half-life was greater than 325 days in series [2] and greater than 396 days in series [3].
In the case of `CC(=O)N1CC[N+](C)(CC(C)(C)N(Cl)Cl)CC1.[Cl-]`, the MBC in the series with Staphylococcus aureus came out at 64 µg/mL; with Escherichia coli, 16 µg/mL. Moreover, the minimal fungicidal concentration (MFC) with Candida albicans was greater than 1020 µg/mL. Moreover, the half-life in series [2] is 37 days; in series [4] it was 6 days.
Regarding `CC(C)(C[N+](C)(C)CCS(=O)(=O)O)N(Cl)Cl.[Cl-]`, the MBC with Staphylococcus aureus is 64 µg/mL; in the series with Escherichia coli it was 16 µg/mL. The compound also gave an MFC in the series on Candida albicans of 128 µg/mL. The half-life in series [2] was greater than 180 days; in series [3] it was 19 days.
The corresponding values for `Cn1nc[n+](C)c1CC(C)(C)N(Cl)Cl.[Cl-]` are 4 µg/mL, 2 µg/mL, 16 µg/mL, 67 days and 5 days.
Regarding `CN(CC[N+](C)(C)C)C(=O)CC(C)(C)N(Cl)Cl.[Cl-]`, the figures for the MBC against Staphylococcus aureus and in the series on Escherichia coli were 16 µg/mL and 2 µg/mL, respectively. The MFC in the series on Candida albicans is 32 µg/mL. For the same compound, the half-life was 4 days in series [2] and 6 days in series [3].
`CC(C)(CC(=O)NCCS(=O)(=O)O)N(Cl)Cl`: the MBC in the series with Staphylococcus aureus was 8 µg/mL (≈ 27.3 µM); against Escherichia coli, 2 µg/mL (≈ 6.82 µM). The compound further showed an MFC against Candida albicans of 64 µg/mL (≈ 218 µM). Further, the half-life in series [2] is 33 days; in series [4], 36 days.
As for `CN(CCS(=O)(=O)O)C(=O)CC(C)(C)N(Cl)Cl`, the MBC against Staphylococcus aureus was 2 µg/mL (≈ 6.51 µM); in the series on Escherichia coli, 1 µg/mL (≈ 3.26 µM). Moreover, the MFC against Candida albicans was found to be 32 µg/mL (≈ 104 µM). In addition, the half-life in series [2] and in series [3] was 1 days throughout.
Regarding `Cc1nc(CC(C)(C)N(Cl)Cl)n(CCS(=O)(=O)O)n1`, the MBC in the series on Staphylococcus aureus and with Escherichia coli was 4 µg/mL (≈ 12.1 µM) in each case. In the series with Candida albicans, the MFC amounted to 64 µg/mL (≈ 193 µM). Moreover, the half-life in series [2] is 46 days; in series [3], 50 days.
Consider `Cc1nn(C)c(CC(C)(C)N(Cl)Cl)[n+]1C.[Cl-]`, for which the MBC in the series on Staphylococcus aureus was 8 µg/mL; against Escherichia coli, 4 µg/mL. In addition, the MFC in the series with Candida albicans was 32 µg/mL. Further, the half-life in series [2] was 61 days; in series [3] it was 4 days.
As for `CC(C)(COCCCS(=O)(=O)O)N(Cl)Cl`, the half-life in series [1] is 0.104 days.
Turning to `CC(C)(Cc1ncnn1CCS(=O)(=O)O)N(Cl)Cl`, the MBC against Staphylococcus aureus stood at 4 µg/mL (≈ 12.6 µM); with Escherichia coli it was 2 µg/mL (≈ 6.31 µM). Moreover, in the series on Candida albicans, the MFC was found to be 64 µg/mL (≈ 202 µM). Further, the half-life in series [2] was 21 days; in series [3], 23 days.
